From ChEMBL document CHEMBL1921718, “Structure-activity relationships in toll-like receptor 2-agonists leading to simplified monoacyl lipopeptides” (J Med Chem, 2011)
Active and inactive are the calls of the source. No cut-off for these calls is given here.

What was measured:
[1] = biological target: Toll-like receptor 2 (Homo sapiens, UniProt O60603); experiment: Agonist activity at human TLR2 expressed in HEK293 cells assessed as NF-kappaB induction measured soluble alkaline phosphatase after 12 hrs by spectrophotometric analysis; format: functional, cell-based
Toll-like receptor 2, sequence (O60603 whole entry): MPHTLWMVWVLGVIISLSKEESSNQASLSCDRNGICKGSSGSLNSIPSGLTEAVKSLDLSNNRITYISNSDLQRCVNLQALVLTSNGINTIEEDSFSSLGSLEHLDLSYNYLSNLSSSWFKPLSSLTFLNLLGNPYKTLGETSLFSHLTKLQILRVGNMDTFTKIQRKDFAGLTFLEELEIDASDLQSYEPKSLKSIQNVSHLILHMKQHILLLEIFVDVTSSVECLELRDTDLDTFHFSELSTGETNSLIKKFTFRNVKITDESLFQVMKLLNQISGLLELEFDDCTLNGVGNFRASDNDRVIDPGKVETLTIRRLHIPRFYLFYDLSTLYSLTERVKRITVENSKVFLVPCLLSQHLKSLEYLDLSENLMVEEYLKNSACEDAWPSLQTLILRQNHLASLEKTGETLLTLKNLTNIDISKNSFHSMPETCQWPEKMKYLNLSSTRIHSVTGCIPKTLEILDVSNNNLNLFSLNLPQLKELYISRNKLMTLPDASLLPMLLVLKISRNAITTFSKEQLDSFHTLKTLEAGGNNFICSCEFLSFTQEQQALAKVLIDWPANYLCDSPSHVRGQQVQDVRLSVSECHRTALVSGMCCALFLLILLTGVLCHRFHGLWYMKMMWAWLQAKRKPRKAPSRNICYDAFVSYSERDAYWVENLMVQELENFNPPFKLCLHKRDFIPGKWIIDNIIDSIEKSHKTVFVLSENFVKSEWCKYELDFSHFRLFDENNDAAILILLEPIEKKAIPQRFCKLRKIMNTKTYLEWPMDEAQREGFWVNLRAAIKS
In short: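 HEK-Blue cells (HEK293 stably transfected with human TLR2 and NF-κB-driven secreted alkaline phosphatase) kept in selection medium with zeocin and normocin; seeded ~10^5 cells/mL, grown to confluency, then stimulated 12 h with serially diluted compounds. Supernatant sAP read spectrophotometrically at 620 nm using an alkaline phosphatase-specific chromogen in the detection medium.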

[2] = Upregulation of p38 MAPK expression in […] […] by flow cytometric analysis; format: functional, cell-based; settings: Homo sapiens
In short: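 Heparinized fresh human whole blood exposed to graded compound concentrations in saline for 15 min at 37 °C. Red cells lysed and leukocytes fixed in one step, then permeabilized in ice-cold methanol 30 min. Stained with PE anti-phospho-p38MAPK (pT180/pY182, α/β/γ/δ isoforms). Single-colour PE flow cytometry on 20,000 gated events.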

[3] = Upregulation of CD11b expression in human […] by flow cytometric analysis; format: functional, cell-based
In short: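 Fresh heparinized or anticoagulated human whole blood from healthy adults, incubated with graded compound dilutions 1 h at 37 °C, with saline negative controls. Kept on ice 15 min, then stained with anti-CD11b on ice 30 min so only surface CD11b was labelled. Red cells lysed and leukocytes fixed in one step; PE single-colour flow cytometry on 20,000 gated events.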

[4] = Aqueous solubility of the compound; format: physicochemical; settings: buffer

| Compound | EC50 [1] [nM] | also measured |
| --- | --- | --- |
| CCCCCCCCCCCCCCCC(=O)OC[C@@H](O)CSC[C@H](N)C(=O)N[C@@H](CO)C(=O)O | 1.95 | – |
| CCCCCCCCCCCCCCCCOC(=O)CCSC[C@H](N)C(=O)N[C@@H](CO)C(=O)OC | > 1000 | – |
| CCOCCOCCOCCCNCC(=O)OC[C@H](CSC[C@H](N)C(=O)N[C@@H](CO)C(=O)O)OC(=O)CNCCCOCCOCCOCC | > 1000 | – |
| CCCCCCCCCCCCCCCC(=O)OCCCSC[C@H](N)C(=O)N[C@@H](CO)C(=O)OC | > 1000 | – |
| CCCCCCCCCCCC(=O)OC[C@H](CSC[C@H](N)C(=O)N[C@@H](CO)C(=O)O)OC(=O)CCCCCCCCCCC | 6.48 | – |
| CCCCCCCCCCCCCC(=O)OC[C@H](CSC[C@H](N)C(=O)N[C@@H](CO)C(=O)O)OC(=O)CCCCCCCCCCCCC | 0.56 | – |
| CCCCCCCCCCCCCCCC(=O)OC[C@H](C[Se]C[C@H](N)C(=O)N[C@@H](CO)C(=O)OC)OC(=O)CCCCCCCCCCCCCCC | 0.26 | – |
| CCCCCCCCCCCCCCCC(=O)O[C@H](CO)CSC[C@H](N)C(=O)N[C@@H](CO)C(=O)O | 1.86 | – |
| CC/C=C\C/C=C\C/C=C\CCCCCCCC(=O)OC[C@H](CSC[C@H](N)C(=O)NCC(=O)OC(C)C)OC(=O)CCCCCCC/C=C\C/C=C\C/C=C\CC | 0.87 | – |
| CCCCCCCCCCCCCCCC(=O)OCC(CSC[C@H](N)C(=O)N[C@@H](CO)C(=O)O)OC(=O)CCCCCCCCCCCCCCC (mixture of isomers) | – | Activity [2]: Active; Activity [3]: Active |
| CCCCCCCCCCCCCCCC(=O)OCCSC[C@H](N)C(=O)N[C@@H](CO)C(=O)OC | 4.44 | Activity [2]: Active; Activity [3]: Active |
| CCCCCCCCCCCCCCCC(=O)O[C@H](COC(=O)CNCCCOCCOCCOCCCN)CSC[C@H](N)C(=O)N[C@@H](CO)C(=O)O | 1.55 | solubility [4]: soluble |
| CCCCCCCCCCCCCCCC(=O)O[C@H](COC(=O)CNCCCNCCCCNCCCN)CSC[C@H](N)C(=O)N[C@@H](CO)C(=O)O | 3.23 | solubility [4]: soluble |
| CCCCCCCCCCCCCCCCOC(=O)CSC[C@H](N)C(=O)N[C@@H](CO)C(=O)OC | > 1000 | – |
| CCCCCCCCCCCCCCCC(=O)O[C@H](COC(=O)CNCCCOCCOCCOCC)CSC[C@H](N)C(=O)N[C@@H](CO)C(=O)O | 2.11 | solubility [4]: soluble |
| CCCCC/C=C\C/C=C\CCCCCCCC(=O)OC[C@H](CSC[C@H](N)C(=O)NCC(=O)OC(C)C)OC(=O)CCCCCCC/C=C\C/C=C\CCCCC | 1 | – |

The next lines start with results.

| EC50 [1] [nM] | Compound | also measured |
| --- | --- | --- |
| 1.47 | CCCCCCCCCCCCCCCCCC(=O)OC[C@H](CSC[C@H](N)C(=O)N[C@@H](CO)C(=O)O)OC(=O)CCCCCCCCCCCCCCCCC | – |
| 0.45 | CCCCCCCCCCCCCCCC(=O)OC[C@H](CSC[C@H](N)C(=O)NCC(=O)OC(C)C)OC(=O)CCCCCCCCCCCCCCC | – |
| > 1000 | CCCCCCCCCCCCCCCC(=O)OC[C@H](CSC(C)(C)[C@H](N)C(=O)N[C@@H](CO)C(=O)O)OC(=O)CCCCCCCCCCCCCCC | – |
| > 1000 | CCCCCCCCCCCCCCCC(=O)OC[C@H](CSC(C)(C)[C@@H](N)C(=O)N[C@@H](CO)C(=O)OC)OC(=O)CCCCCCCCCCCCCCC | – |
| > 1000 | CCCCCCCCCCCCCCCC(=O)OC[C@H](CSCC[C@H](N)C(=O)N[C@@H](CO)C(=O)O)OC(=O)CCCCCCCCCCCCCCC | – |
| > 1000 | CCCCCCCCCCCCCCCC(=O)OC[C@H](CSCCC(=O)N[C@@H](CO)C(=O)OC)OC(=O)CCCCCCCCCCCCCCC | – |
| > 1000 | CCCCCCCCCCCCCCCC(=O)OC[C@H](CSC[C@H](NC(=O)CC[C@H](N)C(=O)O)C(=O)NCC(=O)OC(C)C)OC(=O)CCCCCCCCCCCCCCC | – |
